Experimental data as given in ChEMBL document CHEMBL4396947, “Synthesis and characterization of novel isoform-selective IP6K1 inhibitors” (Bioorg Med Chem Lett, 2019).

How the values were obtained:
[1] = species: Homo sapiens; test: Selectivity ratio of Ki for IP6K2 (unknown origin) to Ki for IP6K1 (unknown origin)
Procedure, shortened: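 Purified IP6K1, IP6K2 and IP6K3 were each tested in an ADP-Glo Max luminescence assay optimized for IP6K, with 1 mM ATP consumed as the kinase reaction proceeds. IC50 values from each isoform were converted to Ki with the Cheng-Prusoff equation, and the Ki ratio versus IP6K1 was taken.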

[2] = molecular target: T1, Inositol hexakisphosphate kinase 2 (Homo sapiens, UniProt Q9UHH9); test: Inhibition of IP6K2 (unknown origin) in presence of ATP at Km concentration by Cheng-Prusoff equation analysis
T1 sequence (Q9UHH9 whole entry, canonical isoform): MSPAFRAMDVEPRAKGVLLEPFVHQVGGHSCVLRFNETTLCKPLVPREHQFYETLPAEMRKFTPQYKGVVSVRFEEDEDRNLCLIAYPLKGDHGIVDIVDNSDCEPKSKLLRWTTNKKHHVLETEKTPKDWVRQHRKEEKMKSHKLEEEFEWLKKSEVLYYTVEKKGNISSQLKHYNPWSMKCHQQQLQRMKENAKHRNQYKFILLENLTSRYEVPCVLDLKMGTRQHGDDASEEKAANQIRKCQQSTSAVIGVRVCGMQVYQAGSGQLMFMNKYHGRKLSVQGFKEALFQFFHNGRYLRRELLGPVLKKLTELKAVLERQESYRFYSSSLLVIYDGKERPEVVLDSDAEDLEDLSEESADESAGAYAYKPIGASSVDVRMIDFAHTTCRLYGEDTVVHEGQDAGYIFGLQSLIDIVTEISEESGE
Procedure, shortened: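 Purified IP6K isoforms run in the ADP-Glo Max kinase assay with 1 mM ATP. Measured IC50 values converted to Ki with the Cheng-Prusoff equation.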

[3] = molecular target: T1, Inositol hexakisphosphate kinase 2; test: Inhibition of IP6K2 (unknown origin) incubated for 30 mins using IP6 as substrate in presence of ATP by ADP-Glo reagent based luminescence assay
Procedure, shortened: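 Luminescent ADP-Glo Max format adapted for IP6K, with purified enzyme and ATP at 1 mM, which is consumed as the kinase reaction proceeds. IC50 taken from the resulting inhibition data.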

[4] = molecular target: T2, Inositol hexakisphosphate kinase 1 (Homo sapiens, UniProt Q92551); test: Binding affinity to IP6K1 (unknown origin) assessed as change in melting temperature by SYPRO orange dye-based assay
T2 sequence (Q92551 whole entry, looked up): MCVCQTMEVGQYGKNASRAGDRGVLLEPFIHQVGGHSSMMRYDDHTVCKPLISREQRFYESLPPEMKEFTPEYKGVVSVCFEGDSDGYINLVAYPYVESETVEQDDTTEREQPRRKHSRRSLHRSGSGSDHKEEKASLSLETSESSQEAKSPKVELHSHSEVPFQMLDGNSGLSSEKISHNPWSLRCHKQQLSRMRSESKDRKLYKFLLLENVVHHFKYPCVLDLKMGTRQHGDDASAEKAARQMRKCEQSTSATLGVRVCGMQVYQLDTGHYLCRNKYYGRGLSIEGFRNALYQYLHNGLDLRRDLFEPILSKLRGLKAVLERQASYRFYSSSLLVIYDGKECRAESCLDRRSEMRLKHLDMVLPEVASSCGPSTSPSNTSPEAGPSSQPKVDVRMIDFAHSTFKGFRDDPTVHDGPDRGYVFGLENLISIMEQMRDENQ
Procedure, shortened: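 Thermal shift format. Purified IP6K1 heated across a temperature gradient with the ligand at several concentrations. Binding read as the rise in protein melting temperature, including the maximal Tm shift (TmMax).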

[5] = molecular target: Mitogen-activated protein kinase kinase kinase 5 (Homo sapiens) (UniProt Q99683); test: Inhibition of recombinant human ASK1 (649 to 946 residues) assessed as residual activity at 10 uM using myelin basic protein as substrate incubated for 40 mins in presence of [gamma-33P]ATP at Km concentration by radiometric assay relative to control
[6] = molecular target: CDK6/cyclin D3 (Homo sapiens) (UniProt P30281+Q00534); test: Inhibition of human full length recombinant CDK6/cyclinD3 assessed as residual activity at 10 uM using Histone H1 as substrate incubated for 40 mins in presence of [gamma-33P]ATP at Km concentration by radiometric assay relative to control; format: protein-complex assay
[7] = molecular target: CDK7/Cyclin H/MNAT1 (Homo sapiens) (UniProt P51946+P50613+P51948); test: Inhibition of human full length recombinant CDK7/cyclinH/MAT1 assessed as residual activity at 10 uM using peptide as substrate incubated for 40 mins in presence of [gamma-33P]ATP at Km concentration by radiometric assay relative to control; format: protein-complex assay
[8] = molecular target: Casein kinase II subunit alpha' (Homo sapiens) (UniProt P19784); test: Inhibition of recombinant full length human CK2alpha2 assessed as residual activity at 10 uM using RRRDDDSDDD as substrate incubated for 40 mins in presence of [gamma-33P]ATP at Km concentration by radiometric assay relative to control
Sequence of Casein kinase II subunit alpha' (Homo sapiens) (P19784 whole entry, looked up, the tested form may be a part): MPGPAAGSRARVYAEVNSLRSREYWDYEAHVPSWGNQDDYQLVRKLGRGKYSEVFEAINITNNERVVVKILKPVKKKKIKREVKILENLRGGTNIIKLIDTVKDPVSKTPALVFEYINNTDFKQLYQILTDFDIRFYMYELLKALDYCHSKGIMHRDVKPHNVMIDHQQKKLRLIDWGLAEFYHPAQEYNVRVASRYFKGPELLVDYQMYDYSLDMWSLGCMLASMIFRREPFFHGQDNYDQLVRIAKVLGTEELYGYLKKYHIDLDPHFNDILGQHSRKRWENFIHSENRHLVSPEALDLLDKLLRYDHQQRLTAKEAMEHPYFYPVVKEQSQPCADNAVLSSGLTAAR

[9] = molecular target: Ephrin type-A receptor 5 (Homo sapiens) (UniProt P54756); test: Inhibition of recombinant human EPHA5 (655 to 956 residues) assessed as residual activity at 10 uM using poly (Glu,Tyr) 4:1 as substrate incubated for 40 mins in presence of [gamma-33P]ATP at Km concentration by radiometric assay relative to control
Sequence of Ephrin type-A receptor 5 (Homo sapiens) (P54756 whole entry, the tested form may be a part): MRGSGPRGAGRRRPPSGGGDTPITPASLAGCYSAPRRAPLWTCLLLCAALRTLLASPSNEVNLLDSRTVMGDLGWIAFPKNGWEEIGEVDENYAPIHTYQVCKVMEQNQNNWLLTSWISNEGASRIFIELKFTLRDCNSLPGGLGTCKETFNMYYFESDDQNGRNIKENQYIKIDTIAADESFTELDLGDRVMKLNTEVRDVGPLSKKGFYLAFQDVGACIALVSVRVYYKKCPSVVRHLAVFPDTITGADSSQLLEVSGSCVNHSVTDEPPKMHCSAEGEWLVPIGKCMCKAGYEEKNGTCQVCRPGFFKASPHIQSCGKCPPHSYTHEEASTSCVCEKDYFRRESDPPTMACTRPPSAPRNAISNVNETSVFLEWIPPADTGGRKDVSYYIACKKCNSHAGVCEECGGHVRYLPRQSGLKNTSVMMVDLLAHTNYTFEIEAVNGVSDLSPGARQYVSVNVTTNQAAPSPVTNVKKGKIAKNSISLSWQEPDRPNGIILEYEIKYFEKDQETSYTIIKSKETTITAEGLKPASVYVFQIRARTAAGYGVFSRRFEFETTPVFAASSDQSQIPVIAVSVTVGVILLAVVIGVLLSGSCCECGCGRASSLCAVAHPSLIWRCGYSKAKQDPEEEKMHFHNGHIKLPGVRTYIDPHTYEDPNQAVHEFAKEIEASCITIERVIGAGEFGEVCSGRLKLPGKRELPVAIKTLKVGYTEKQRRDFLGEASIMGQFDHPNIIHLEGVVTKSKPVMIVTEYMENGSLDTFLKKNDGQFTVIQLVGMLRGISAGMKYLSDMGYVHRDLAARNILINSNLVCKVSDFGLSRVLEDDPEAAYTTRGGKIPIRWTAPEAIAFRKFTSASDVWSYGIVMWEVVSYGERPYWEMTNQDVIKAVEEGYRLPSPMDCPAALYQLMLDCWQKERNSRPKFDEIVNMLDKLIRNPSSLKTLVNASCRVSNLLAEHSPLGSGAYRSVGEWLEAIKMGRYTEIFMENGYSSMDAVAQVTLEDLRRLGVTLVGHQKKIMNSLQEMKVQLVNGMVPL

[10] = molecular target: Tyrosine-protein kinase Lyn (Homo sapiens) (UniProt P07948); test: Inhibition of full length recombinant human LYN assessed as residual activity at 10 uM using poly (Glu,Tyr) 4:1 as substrate incubated for 40 mins in presence of [gamma-33P]ATP at Km concentration by radiometric assay relative to control
Sequence of Tyrosine-protein kinase Lyn (Homo sapiens) (P07948 2-512 limits assumed): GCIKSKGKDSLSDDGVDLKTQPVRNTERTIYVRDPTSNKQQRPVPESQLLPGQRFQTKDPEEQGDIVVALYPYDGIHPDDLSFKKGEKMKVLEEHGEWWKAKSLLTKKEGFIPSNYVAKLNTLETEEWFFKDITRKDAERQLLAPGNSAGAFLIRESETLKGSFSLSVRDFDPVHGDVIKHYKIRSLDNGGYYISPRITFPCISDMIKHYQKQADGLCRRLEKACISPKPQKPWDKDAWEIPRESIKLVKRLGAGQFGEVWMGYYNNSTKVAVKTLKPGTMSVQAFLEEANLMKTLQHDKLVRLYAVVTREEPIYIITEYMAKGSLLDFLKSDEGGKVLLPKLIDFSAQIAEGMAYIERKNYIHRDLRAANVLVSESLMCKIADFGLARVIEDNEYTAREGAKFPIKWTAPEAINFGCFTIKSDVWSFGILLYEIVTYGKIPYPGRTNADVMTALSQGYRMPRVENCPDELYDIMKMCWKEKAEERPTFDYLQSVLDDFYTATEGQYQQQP

[11] = species: Homo sapiens; test: Inhibition of recombinant human MAPKAPK2 A399G mutant (46 to end residues) assessed as residual activity at 10 uM using KKLNRTLSVA as substrate incubated for 40 mins in presence of [gamma-33P]ATP at Km concentration by radiometric assay relative to control
[12] = molecular target: MAP kinase-interacting serine/threonine-protein kinase 2 (Homo sapiens) (UniProt Q9HBH9); test: Inhibition of full length recombinant human MNK2 assessed as residual activity at 10 uM using myelin basic protein as substrate incubated for 40 mins in presence of [gamma-33P]ATP at Km concentration by radiometric assay relative to control
Sequence of MAP kinase-interacting serine/threonine-protein kinase 2 (Homo sapiens) (Q9HBH9 whole entry, looked up): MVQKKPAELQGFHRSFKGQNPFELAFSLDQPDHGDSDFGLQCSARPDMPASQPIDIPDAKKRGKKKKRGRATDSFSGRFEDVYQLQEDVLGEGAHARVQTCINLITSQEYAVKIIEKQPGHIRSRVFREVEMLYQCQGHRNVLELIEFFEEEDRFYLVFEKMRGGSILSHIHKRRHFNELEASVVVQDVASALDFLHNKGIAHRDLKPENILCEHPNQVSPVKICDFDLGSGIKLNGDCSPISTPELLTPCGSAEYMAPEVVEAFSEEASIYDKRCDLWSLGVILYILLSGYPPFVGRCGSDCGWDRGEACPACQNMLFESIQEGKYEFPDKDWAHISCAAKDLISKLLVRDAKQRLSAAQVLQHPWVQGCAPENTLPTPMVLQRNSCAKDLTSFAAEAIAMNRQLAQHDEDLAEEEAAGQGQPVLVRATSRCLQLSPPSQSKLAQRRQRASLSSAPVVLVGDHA

[13] = molecular target: Serine/threonine-protein kinase 4 (Homo sapiens) (UniProt Q13043); test: Inhibition of full length recombinant human MST1 assessed as residual activity at 10 uM using KKSRGDYMTMQIG as substrate incubated for 40 mins in presence of [gamma-33P]ATP at Km concentration by radiometric assay relative to control
Sequence of Serine/threonine-protein kinase 4 (Homo sapiens) (Q13043 whole entry): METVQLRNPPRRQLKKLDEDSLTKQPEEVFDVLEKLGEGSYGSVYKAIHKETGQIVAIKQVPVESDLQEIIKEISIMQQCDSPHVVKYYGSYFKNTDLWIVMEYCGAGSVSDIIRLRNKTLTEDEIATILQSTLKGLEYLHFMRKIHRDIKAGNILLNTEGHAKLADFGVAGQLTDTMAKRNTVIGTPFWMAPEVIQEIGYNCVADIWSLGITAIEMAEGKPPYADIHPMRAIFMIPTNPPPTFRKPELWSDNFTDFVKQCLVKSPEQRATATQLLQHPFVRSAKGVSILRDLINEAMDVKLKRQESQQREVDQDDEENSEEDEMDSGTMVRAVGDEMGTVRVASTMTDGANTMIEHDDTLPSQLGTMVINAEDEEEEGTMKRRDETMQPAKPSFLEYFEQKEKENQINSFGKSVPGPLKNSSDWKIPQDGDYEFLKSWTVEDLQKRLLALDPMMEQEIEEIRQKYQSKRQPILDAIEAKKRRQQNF

[14] = molecular target: Serine/threonine-protein kinase Nek2 (Homo sapiens) (UniProt P51955); test: Inhibition of full length recombinant human NEK2 assessed as residual activity at 10 uM using myelin basic protein as substrate incubated for 40 mins in presence of [gamma-33P]ATP at Km concentration by radiometric assay relative to control
Sequence of Serine/threonine-protein kinase Nek2 (Homo sapiens) (P51955 whole entry): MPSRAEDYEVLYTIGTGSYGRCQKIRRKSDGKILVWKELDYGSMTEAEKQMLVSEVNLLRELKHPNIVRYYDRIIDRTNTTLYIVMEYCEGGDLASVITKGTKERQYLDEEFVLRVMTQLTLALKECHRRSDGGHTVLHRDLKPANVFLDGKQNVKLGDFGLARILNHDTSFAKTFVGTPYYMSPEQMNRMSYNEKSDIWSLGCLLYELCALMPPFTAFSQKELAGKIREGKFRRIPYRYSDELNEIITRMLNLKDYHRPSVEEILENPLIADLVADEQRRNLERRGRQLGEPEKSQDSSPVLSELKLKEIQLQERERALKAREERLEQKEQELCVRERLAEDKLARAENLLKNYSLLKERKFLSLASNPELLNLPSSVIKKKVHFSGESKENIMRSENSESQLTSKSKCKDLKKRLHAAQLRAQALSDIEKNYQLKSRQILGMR

[15] = species: Homo sapiens; test: Inhibition of recombinant human PAK2 L150F/P225T/A339 deletion/V383I mutant (3 to end residues) assessed as residual activity at 10 uM using KEAKEKRQEQIAKR as substrate incubated for 40 mins in presence of [gamma-33P]ATP at Km concentration by radiometric assay relative to control
[16] = molecular target: Platelet-derived growth factor receptor beta (Homo sapiens) (UniProt P09619); test: Inhibition of recombinant human PDGFRbeta (557 to end residues) assessed as residual activity at 10 uM using poly (Glu,Tyr) 4:1 as substrate incubated for 40 mins in presence of [gamma-33P]ATP at Km concentration by radiometric assay relative to control
[17] = molecular target: cAMP-dependent protein kinase catalytic subunit alpha (Homo sapiens) (UniProt P17612); test: Inhibition of recombinant full length human PRKACA assessed as residual activity at 10 uM using LRRASLG as substrate incubated for 40 mins in presence of [gamma-33P]ATP at Km concentration by radiometric assay relative to control
[18] = molecular target: Rho-associated protein kinase 1 (Homo sapiens) (UniProt Q13464); test: Inhibition of recombinant human ROCK1 (17 to 535 residues) assessed as residual activity at 10 uM using KEAKEKRQEQIAKR as substrate incubated for 40 mins in presence of [gamma-33P]ATP at Km concentration by radiometric assay relative to control
[19] = molecular target: SRSF protein kinase 1 (Homo sapiens) (UniProt Q96SB4); test: Inhibition of recombinant human SRPK1 (2 to end residues) assessed as residual activity at 10 uM using RSRSRSRSRSRSRSR as substrate incubated for 40 mins in presence of [gamma-33P]ATP at Km concentration by radiometric assay relative to control
Sequence of SRSF protein kinase 1 (Homo sapiens) (Q96SB4 whole entry): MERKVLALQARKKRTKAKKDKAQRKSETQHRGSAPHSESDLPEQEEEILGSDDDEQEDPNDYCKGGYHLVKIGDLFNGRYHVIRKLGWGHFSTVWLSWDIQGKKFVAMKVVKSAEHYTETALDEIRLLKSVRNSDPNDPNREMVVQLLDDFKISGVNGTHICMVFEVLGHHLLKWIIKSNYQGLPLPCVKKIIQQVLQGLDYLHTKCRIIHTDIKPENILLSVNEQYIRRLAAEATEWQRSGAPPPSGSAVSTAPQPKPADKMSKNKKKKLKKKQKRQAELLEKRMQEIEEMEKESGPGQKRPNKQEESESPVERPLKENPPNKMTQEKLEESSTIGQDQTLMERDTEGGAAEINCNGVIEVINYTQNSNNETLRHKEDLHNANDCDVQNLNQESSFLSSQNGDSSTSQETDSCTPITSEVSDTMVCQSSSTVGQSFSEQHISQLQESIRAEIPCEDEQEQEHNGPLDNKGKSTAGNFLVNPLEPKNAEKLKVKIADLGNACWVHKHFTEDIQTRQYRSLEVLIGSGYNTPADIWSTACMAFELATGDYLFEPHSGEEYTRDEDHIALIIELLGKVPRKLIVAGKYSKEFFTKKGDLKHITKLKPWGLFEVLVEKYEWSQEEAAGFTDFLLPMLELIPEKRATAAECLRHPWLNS

[20] = molecular target: T2, Inositol hexakisphosphate kinase 1; test: Binding affinity to IP6K1 (unknown origin) assessed as change in melting temperature at 11.1 uM by SYPRO orange dye based assay

Work on `COc1ccc2c(CCNc3nc(NCc4ccc(=O)[nH]c4)c4nc[nH]c4n3)c[nH]c2c1` yielded a Ratio Ki [1] of 24.4, a Ki [2] of 4.88 µM and an IC50 [3] of 20 µM. It also gave a ΔTm [4] of 6.6 °C, an Activity [5] of 72% and an Activity [6] of 82%. For the same compound, the Activity [7] was 48%, the Activity [8] was 100% and the Activity [9] was 114%. It also gave an Activity [10] of 86%, an Activity [11] of 102% and an Activity [12] of 76%. The Activity [13] was 82%, the Activity [14] was 87% and the Activity [15] was 98%. It also gave an Activity [16] of 101%, an Activity [17] of 77% and an Activity [18] of 91%. It also gave an Activity [19] of 91% and a ΔTm [20] of 5.5 °C.
